Assays:
Format in all cases: functional
[1] = Growth inhibition of human HOP62 cells after 48 hrs by sulforhodamine B assay; conditions: HOP-62, 48 h
Method in brief: (§1)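 NCI-60 panel screen by SRB assay (Rubinstein method). Percentage growth taken from optical density of SRB colour, read before and 48 hrs after exposure to compound or vehicle control. All analogues first screened at 10^-5 M. Analogues giving 60% growth inhibition at that level in at least eight lines then went to a five-concentration dose-response study.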

[2] = Growth inhibition of human LOXIMVI cells after 48 hrs by sulforhodamine B assay; conditions: LOX IMVI; method in brief: as §1
[3] = Growth inhibition of human HOP92 cells after 48 hrs by sulforhodamine B assay; conditions: HOP-92, 48 h; method in brief: as §1
[4] = test system: SK-MEL-5; assay: Growth inhibition of human SK-MEL-5 cells after 48 hrs by sulforhodamine B assay; conditions: SK-MEL-5, 48 h; method in brief: as §1
[5] = Growth inhibition of human SNB75 cells after 48 hrs by sulforhodamine B assay; conditions: SNB-75, 48 h; method in brief: as §1
[6] = test system: ACHN; assay: Growth inhibition of human ACHN cells after 48 hrs by sulforhodamine B assay; method in brief: as §1
[7] = Growth inhibition of human RPMI8226 cells after 48 hrs by sulforhodamine B assay; conditions: RPMI-8226, 48 h; method in brief: as §1
[8] = test system: NCI-H23; assay: Growth inhibition of human NCI-H23 cells after 48 hrs by sulforhodamine B assay; conditions: NCI-H23, 48 h; method in brief: as §1
[9] = test system: MDA-MB-231; assay: Growth inhibition of human MDA-MB-231 cells after 48 hrs by sulforhodamine B assay; conditions: MDA-MB-231, 48 h; method in brief: as §1
[10] = test system: SK-MEL-2; assay: Growth inhibition of human SK-MEL-2 cells after 48 hrs by sulforhodamine B assay; conditions: SK-MEL-2, 48 h; method in brief: as §1
[11] = Growth inhibition of human UO31 cells after 48 hrs by sulforhodamine B assay; conditions: UO-31, 48 h; method in brief: as §1
[12] = Growth inhibition of human HCT116 cells after 48 hrs by sulforhodamine B assay; conditions: HCT-116, 48 h; method in brief: as §1
[13] = test system: NCI-H460; assay: Growth inhibition of human NCI-H460 cells after 48 hrs by sulforhodamine B assay; conditions: NCI-H460, 48 h; method in brief: as §1
[14] = Growth inhibition of human OVCAR3 cells after 48 hrs by sulforhodamine B assay; conditions: OVCAR-3, 48 h
Method in brief: (§2)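 NCI-60 sulforhodamine B screen. Compounds were first tested at a single dose of 10⁻⁵ M; hits, defined as ≥60% growth inhibition in at least eight lines, went on to a five-concentration dose–response. SRB optical density was read before and 48 h after exposure to compound or vehicle. Percentage growth was calculated from OD.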

[15] = Growth inhibition of human IGROV1 cells after 48 hrs by sulforhodamine B assay; conditions: IGROV-1, 48 h; method in brief: as §1
[16] = Growth inhibition of human NCI-ADR-RES cells after 48 hrs by sulforhodamine B assay; method in brief: as §1
[17] = Growth inhibition of human HCC2998 cells after 48 hrs by sulforhodamine B assay; conditions: HCC 2998, 48 h; method in brief: as §1
[18] = test system: A498; assay: Growth inhibition of human A498 cells after 48 hrs by sulforhodamine B assay; conditions: A498, 48 h; method in brief: as §2
[19] = test system: U-251; assay: Growth inhibition of human U251 cells after 48 hrs by sulforhodamine B assay; conditions: U-251, 48 h; method in brief: as §1
[20] = Growth inhibition of human PC3 cells after 48 hrs by sulforhodamine B assay; conditions: PC-3, 48 h; method in brief: as §1
[21] = test system: MDA-MB-435; assay: Growth inhibition of human MDA-MB-435 cells after 48 hrs by sulforhodamine B assay; conditions: MDA-MB-435, 48 h; method in brief: as §2
[22] = test system: SR; assay: Growth inhibition of human SR cells after 48 hrs by sulforhodamine B assay; method in brief: as §1
[23] = Growth inhibition of human DU145 cells after 48 hrs by sulforhodamine B assay; conditions: DU-145, 48 h; method in brief: as §1
[24] = Growth inhibition of human SKOV3 cells after 48 hrs by sulforhodamine B assay; conditions: SK-OV-3, 48 h; method in brief: as §1
[25] = Growth inhibition of human SW620 cells after 48 hrs by sulforhodamine B assay; conditions: SW-620, 48 h; method in brief: as §1
[26] = Growth inhibition of human MOLT4 cells after 48 hrs by sulforhodamine B assay; conditions: MOLT-4, 48 h; method in brief: as §1
[27] = test system: A549; assay: Growth inhibition of human A549/ATCC cells after 48 hrs by sulforhodamine B assay; conditions: A549, 48 h; method in brief: as §1
[28] = test system: K562; assay: Growth inhibition of human K562 cells after 48 hrs by sulforhodamine B assay; conditions: K562, 48 h; method in brief: as §1
[29] = test system: KM12; assay: Growth inhibition of human KM12 cells after 48 hrs by sulforhodamine B assay; conditions: KM12, 48 h; method in brief: as §1
[30] = Growth inhibition of human SF295 cells after 48 hrs by sulforhodamine B assay; conditions: SF-295, 48 h; method in brief: as §1
[31] = test system: HT-29; assay: Growth inhibition of human HT-29 cells after 48 hrs by sulforhodamine B assay; conditions: HT-29, 48 h; method in brief: as §1
[32] = test system: MDA-MB-468; assay: Growth inhibition of human MDA-MB-468 cells after 48 hrs by sulforhodamine B assay; conditions: MDA-MB-468, 48 h; method in brief: as §1
[33] = test system: MCF7; assay: Growth inhibition of human MCF7 cells after 48 hrs by sulforhodamine B assay; conditions: MCF7, 48 h; method in brief: as §1
[34] = Growth inhibition of human SF268 cells after 48 hrs by sulforhodamine B assay; conditions: SF-268, 48 h; method in brief: as §1
[35] = Growth inhibition of human HCT15 cells after 48 hrs by sulforhodamine B assay; conditions: HCT-15, 48 h; method in brief: as §1
[36] = test system: CAKI-1; assay: Growth inhibition of human CAKI-1 cells after 48 hrs by sulforhodamine B assay; conditions: CAKI-1, 48 h; method in brief: as §1
[37] = test system: CCRF-CEM; assay: Growth inhibition of human CCRF-CEM cells after 48 hrs by sulforhodamine B assay; method in brief: as §1
[38] = read-out: LD50 (the source's name)

COc1cc(-c2n[nH]nc2-c2ccc3ccccc3n2)cc(OC)c1OC
GI50 [1]: 47 nM
LC50 (concentration killing 50% of cells) ([1]; read-out: LD50): > 100000 nM
GI50 [2]: 65 nM
CC50 [2, 38]: > 100000 nM
GI50 [3]: 99 nM
CC50 [3, 38]: > 100000 nM
GI50 [4]: 13 nM
CC50 [4, 38]: > 100000 nM
GI50 [5]: 16 nM
CC50 [5, 38]: > 100000 nM
GI50 [6]: 81 nM
CC50 [6, 38]: > 100000 nM
GI50 [7]: 37 nM
CC50 [7, 38]: > 100000 nM
GI50 [8]: 65 nM
LC50 (concentration giving 50% cell kill) ([8]; read-out: LD50): > 100000 nM
GI50 [9]: 94 nM
CC50 [9, 38]: > 100000 nM
GI50 [10]: 27 nM
CC50 [10, 38]: > 100000 nM
GI50 [11]: 92 nM
LC50 (concentration killing 50% of cells) ([11]; read-out: LD50): > 100000 nM
GI50 [12]: 40 nM
CC50 [12, 38]: > 100000 nM
GI50 [13]: 38 nM
CC50 [13, 38]: > 100000 nM
GI50 [14]: 11 nM
LC50 (concentration giving 50% net cell kill) ([14]; read-out: LD50): > 100000 nM
GI50 [15]: 65 nM
CC50 [15, 38]: > 100000 nM
GI50 [16]: 23 nM
CC50 [16, 38]: > 100000 nM
GI50 [17]: 230 nM
CC50 [17, 38]: > 100000 nM
GI50 [18]: 33 nM
LC50 (50% net cell kill) ([18]; read-out: LD50): > 100000 nM
GI50 [19]: 37 nM
CC50 [19, 38]: > 100000 nM
GI50 [20]: 46 nM
CC50 [20, 38]: > 100000 nM
GI50 [21]: < 10 nM
LC50 (concentration killing 50% of cells) ([21]; read-out: LD50): > 100000 nM
GI50 [22]: 21 nM
LC50 (concentration giving 50% net cell kill) ([22]; read-out: LD50): > 100000 nM
GI50 [23]: 27 nM
CC50 [23, 38]: > 100000 nM
GI50 [24]: 75 nM
LC50 (concentration killing 50% of cells) ([24]; read-out: LD50): > 100000 nM
GI50 [25]: 41 nM
LD50 (concentration killing 50% of cells) [25]: > 100 µM
GI50 [26]: 68 nM
CC50 [26, 38]: > 100000 nM
GI50 [27]: 54 nM
CC50 [27, 38]: > 100000 nM
GI50 [28]: 26 nM
CC50 [28, 38]: > 100000 nM
GI50 [29]: 35 nM
LC50 (concentration killing 50% of cells) ([29]; read-out: LD50): > 100000 nM
GI50 [30]: 14 nM
CC50 [30, 38]: > 100000 nM
GI50 [31]: 214 nM
LC50 (concentration killing 50% of cells) ([31]; read-out: LD50): > 100000 nM
GI50 [32]: 35 nM
CC50 [32, 38]: > 100000 nM
GI50 [33]: 27 nM
CC50 [33, 38]: > 100000 nM
GI50 [34]: 503 nM
CC50 [34, 38]: > 100000 nM
GI50 [35]: 37 nM
CC50 [35, 38]: > 100000 nM
GI50 [36]: 43 nM
CC50 [36, 38]: > 100000 nM
GI50 [37]: 37 nM
LC50 (concentration killing 50% of cells) ([37]; read-out: LD50): > 100000 nM
